Screens (PubChem BioAssay)
Fibroblast inh: blocks proliferation of human lung fibroblasts. LL 47 human lung fibroblast viability, ATP luminescence; active compounds read low. viability, % at 10 µM. actives 1.1% (n = 85,000);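 active = viability at or below 50% in the single dose screen; inactive = viability above 50%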;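 also: compound exposure lasted 72 h before the ATP readout; 100% = median luminescence of untreated cell-only wells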
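Material: human lung fibroblast line LL 47, low passage; Evaluation: viability percentage against median untreated-cell control; Buffer or medium: 15% FBS in IMEM; Incubation: 72 h compound exposure at 37 °C after overnight plating; Dosing: 0.1% DMSO in all compound wells; Measured by: CellTiter-Glo luminescence.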
HUVEC inhibit: inhibitors of human endothelial cell proliferation | HUVEC proliferation, CellTiter-Glo luminescence, 72 h; active compounds read low | viability, % at 10 µM (by protocol) | actives 1.1% (n = 86,000) | AID 648;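 active = viability at or below 30%; inactive = viability above 30%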;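 also: 100% = median luminescence of DMSO-only cell control wells on each plate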
PTK2B oligo ant: antagonists of human Pyk2 oligomerization; z-score (the deposit names both 25 µM and 10 µM); Q14289; AID 1347419; Q293 cells, Pyk2 FERM NanoBiT luminescence; active compounds read low; actives 0.83% (n = 99,000);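 active = Z-score of -3 or lower, scaled per plate to the spread of control and sample wells; inactive = z-score above -3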;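 also: negative z-score means lost luminescence so less FERM oligomerization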
H69AR inhibit: blocks growth of human H69AR lung tumor cells | H69AR lung tumor viability, ATP luminescence, 72 h; active compounds read low | viability, % at 10 µM | actives 6% (n = 85,000);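 active = viability at or below 40%; inactive = viability above 40%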;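 also: multidrug resistant small cell line overexpressing MRP-1 efflux transporter; 100% = mean luminescence of untreated control wells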
bCat KO growth: beta-catenin-lacking colon tumor cell growth suppression | HCT116 beta-catenin knockout viability, CellTiter-Glo, 60 h; active compounds read low | viability, % at 10 µM | actives 1.5% (n = 140,000);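 active = viability at or under a set limit, the compound median less 4 SD, cut at about 6% in these data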;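 also: 0% = Hyamine 1622 control at 20 µM and 100% = untreated cell control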
PTEN del growth: suppresses growth of cells with PTEN deletion | actives 1.2% (n = 140,000) | HCT116 PTEN-null viability, CellTiter-Glo, 60 h; active compounds read low | AID 827 | viability, % at 10 µM;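 active = viability at or below a set limit, 4 SD under the median of all tested compounds, cut at about 3.7% in these data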;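 also: PTEN knockout HCT116 line with beta catenin targeted HCT116 as companion control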
Starred values were filed as active, the others as inactive; . = not tested or not shown. The full list was thinned out, with hits kept by preference.

SMILES	Fibroblast inh	HUVEC inhibit	PTK2B oligo ant	H69AR inhibit	bCat KO growth	PTEN del growth
CN1C(=O)N(C)C2(c3ccccc3)Nn3c(s/c(=C/c4ccccc4)c3=O)=NC12c1ccccc1 (stereo not drawn)	91	103	0.99	38*	65	74
CCOC(=O)C1=C(N)n2c(s/c(=C\c3cccs3)c2=O)=C(C(=O)OCC)C1c1cccs1 (stereo not drawn)	60	40	-1.8	29*	19	17
Cc1cc(NC(=O)Cc2ccccc2)nc2c1c(=O)oc1ccccc12	.	.	.	.	97	91
CC(Sc1nc(N2CCOCC2)nc(N2CCOCC2)n1)C(=O)Nc1ccccc1 (stereo not drawn)	100	97	-0.28	71	95	83
C=C(C)C(=O)OC1(C(F)(F)F)Oc2cc(C)ccc2NC1=O (stereo not drawn)	17*	15*	-0.23	1.5*	106	97
Cc1nc(NC(=O)CSc2ccccc2N)sc1C	92	79	.	93	87	93
Nc1c(C(=O)NCC2CCCO2)c2nc3ccccc3nc2n1-c1ccccc1 (stereo not drawn)	74	79	0	21*	49	56
CCn1nc(C(=O)Nc2ccc3nc(C)sc3c2)c2ccccc2c1=O	.	.	.	.	91	75
Clc1ccc(Cn2ncc3c(NCc4ccccc4)ncnc32)cc1	55	57	-1.9	22*	34	31
COc1ccccc1NC(=O)Cn1cnc2c(cnn2-c2ccc(C)c(C)c2)c1=O	.	98	1	109	42	40
Nc1nnnn1/N=C/C=C/c1ccccc1	93	103	0.26	93	92	100
O=C(CNCCC1=CCCCC1)Nc1ccccc1N1CCCCC1	94	101	-1.4	77	80	83
CCOC(=O)c1ccc(Nc2cc(C)nc(N3CCOCC3)n2)cc1	.	.	-3.2*	.	94	94
OCCCc1nc2n(n1)C(c1cccs1)C=C(c1ccc(Br)cc1)N2 (stereo not drawn)	90	76	.	79	42	32
COc1ccc(CCNC(=O)c2ccc(Cl)cc2Cl)cc1	.	.	0.63	.	84	89
CCCCn1c(SC(C)C(=O)c2ccc(OC)cc2)nc2cc(S(N)(=O)=O)ccc21 (stereo not drawn)	98	102	-0.27	33*	75	58
Cc1ccccc1NC1C=CS(=O)(=O)C1 (stereo not drawn)	95	88	-0.05	71	86	93
COc1ccc(-n2c(=O)cc(N3CCN(Cc4ccccc4)CC3)[nH]c2=O)cc1	90	88	.	93	88	100
O=C(Nc1ccc(F)cc1)Nc1cc(OCC(F)(F)F)cc(OCC(F)(F)F)c1	.	.	.	.	5.5*	3.7*
COc1ccc(OC)c(C2C=C(c3ccc(C)c(C)c3)Nc3nnnn32)c1 (stereo not drawn)	64	60	-1	14*	110	90
CCOC(=O)CN1C(=O)C(O)(CC(=O)c2ccc3c(c2)CCCC3)c2ccccc21 (stereo not drawn)	94	87	0.43	82	92	91
O=C(CSc1ncnc2c1cnn2-c1ccccc1)Nc1ccc2c(c1)OCO2	93	76	-0.37	37*	96	103
O=C1C2Sc3[nH]c(=O)sc3C(c3ccccc3)C2C(=O)N1c1ccc(Cl)cc1 (stereo not drawn)	101	94	-0.89	90	94	90
Cn1c(N2CCCCC2)nc2c1c(=O)n(Cc1cccc(Br)c1)c(=O)n2C	98	99	1.8	34*	90	67
S=c1[nH]nc(COc2ccc(Cl)cc2)n1C1CCCCC1	88	89	0.24	64	90	90
SMILES	Fibroblast inh	HUVEC inhibit	PTK2B oligo ant	H69AR inhibit	bCat KO growth	PTEN del growth
CCN(CC)C(=O)c1ccc2c(c1[N+](=O)[O-])C(=O)c1ccccc1C2=O	.	.	.	.	8	2.6*
CSc1nc2sc3c(c2c2nncn12)CCC3	89	93	.	77	102	102
CCOC(=O)c1cnc(SCc2nc(N)nc(Nc3ccccc3)n2)nc1N	97	106	-0.14	32*	46	37
O=C(/C=C/c1ccccc1)NC(NC(=S)Nc1cccc(Cl)c1)C(Cl)(Cl)Cl (stereo not drawn)	.	.	-2.1	.	10	2.9*
COc1ccc(C(=O)Nc2ccc(NC(=O)c3cnccn3)cn2)cc1	.	.	1.9	.	101	104
COCCCn1[nH]c2c3c(ccc2c1=O)C(=O)c1ccccc1C3=O	87	6.8*	0.02	86	28	28
Cc1ccc2[nH]c(O)c(N=NC(=O)C3CC3c3ccccc3)c2c1Br (stereo not drawn)	.	.	.	.	22	29
Cc1sc2nc(CSc3nc4ccccc4c(=O)n3CCCN3CCOCC3)[nH]c(=O)c2c1C	86	60	-0.29	9.8*	42	32
O=S(=O)(c1ccc(S(=O)(=O)N2CCN(C/C=C/c3ccccc3)CC2)cc1)N1CCCC1	84	70	0.39	36*	65	89
COc1ccc2cc(C(c3nnnn3C3CCCCC3)N3CCCCCC3)c3nnnn3c2c1 (stereo not drawn)	87	85	0.58	35*	.	.
O=C(CCCn1c(=O)c2sccc2n(CC(=O)OCc2ccccc2)c1=O)NCc1ccco1	96	87	1.4	92	89	88
Cc1ccc2nc(NC(=O)C3CCCN(S(=O)(=O)c4cccnc4)C3)sc2c1 (stereo not drawn)	109	100	.	28*	80	76
N=c1n(CCN2CCCCC2)c2ccccc2n1CC(O)c1cccc(Br)c1 (stereo not drawn)	46*	65	-1.1	22*	12	11
NC1=NC(=O)/C(=C/c2ccccc2OS(=O)(=O)c2ccc3ccccc3c2)S1	.	.	.	.	96	102
C=CCn1c(=O)/c(=C/c2ccc(O)cc2)s/c1=C(/C#N)c1nnc2n1CCCCC2	89	88	-3.1*	54	90	89
COc1cc(N2CCCC2)c(OC)cc1/C=C(/C#N)c1cccc(F)c1	88	95	-1.6	25*	72	68
CC1CCN(C(=O)CCCNC(=O)Cn2cnc3sc4c(c3c2=O)CCCC4)CC1	97	96	-0.28	86	99	85
O=C(CSc1cn(CCNC(=O)c2ccc3ccccc3c2)c2ccccc12)NCc1ccco1	98	62	.	9.6*	62	59
CCOc1ccc(C2Nc3cccc4cccc(c34)N2)cc1OC	93	77	-0.33	91	54	63
CN(C)CCSc1nnc2[nH]c3ccccc3c2n1	.	.	.	.	82	93
COCCn1ccc(O)c(Cc2ccc(Cl)cc2)c1=O	.	.	-0.26	.	107	105
CCn1c2ccccc2c2nnc(SCc3ccccc3)nc21	89	90	.	61	76	68
COc1cccc(/C=N/NC(=O)c2ccc([N+](=O)[O-])cc2Cl)c1O	.	.	.	.	5.6*	6
COc1ccc(OCCSc2ncn[nH]2)cc1	100	87	1	84	96	96
